# Assay results from different studies.
# Lines come from different studies, so protocols differ.
# Target: Homeodomain-interacting protein kinase 4 (HIPK4, Homo sapiens, UniProt Q8NE63)
# Effect on: enzyme activity
# Mode: inhibitor
# One construct used (Q8NE63 1-616): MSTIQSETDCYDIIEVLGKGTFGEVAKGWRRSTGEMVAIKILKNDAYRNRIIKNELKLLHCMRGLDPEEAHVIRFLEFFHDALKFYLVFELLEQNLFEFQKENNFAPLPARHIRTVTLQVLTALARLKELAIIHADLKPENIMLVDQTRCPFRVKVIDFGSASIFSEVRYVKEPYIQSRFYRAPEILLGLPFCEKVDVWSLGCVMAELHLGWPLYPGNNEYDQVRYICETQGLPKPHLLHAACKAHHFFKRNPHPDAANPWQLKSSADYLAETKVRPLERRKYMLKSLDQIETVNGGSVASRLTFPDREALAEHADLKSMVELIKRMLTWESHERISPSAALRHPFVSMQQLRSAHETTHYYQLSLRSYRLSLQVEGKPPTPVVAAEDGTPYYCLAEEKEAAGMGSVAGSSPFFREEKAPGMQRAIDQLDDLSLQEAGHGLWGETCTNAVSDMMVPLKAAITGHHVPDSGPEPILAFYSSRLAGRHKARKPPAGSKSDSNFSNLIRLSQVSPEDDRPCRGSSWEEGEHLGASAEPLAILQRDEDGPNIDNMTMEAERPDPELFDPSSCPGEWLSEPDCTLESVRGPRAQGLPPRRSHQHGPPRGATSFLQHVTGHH
Structure (SMILES),test,conditions,remaining activity [%]
COc1cc(Cl)c(C(=O)N[C@@H](CN[C@H]2CC[C@@H](N)CC2)Cc2ccc(C#N)cc2)cc1-c1ccc(CN[C@H](C)c2ccc(C)cc2)o1,,1 µM,90
Cc1ccc(C(=O)Nc2ccc(CN3CCN(C)CC3)c(C(F)(F)F)c2)cc1C#Cc1cnc2cccnn12,,23.5 nM,71
O=C(O)c1ccc2c(c1)nc(Nc1ccccc1)c1ccncc12,radiometric,1 µM,-2
Cc1sc(C(=O)NC2COC2)cc1-n1cc(NC(=O)Nc2c(F)cccc2Cl)cn1,,10 µM,98.4
CC(C)(O)[C@H]1CC[C@H](Nc2ccc3ncc(-c4cccc(C(F)(F)F)c4)n3n2)CC1,,1 µM,23.6
CC(C)(C)c1nc2c(s1)c1nc(N)ncc1c1ccc(NS(=O)(=O)c3c(F)cccc3F)c(F)c12,radiometric,1 µM,82
O=C(O)c1ccc2c(c1)nc(NCc1ccccc1)c1ncncc12,radiometric,1 µM,63
CC(C)(C)c1nc(-c2cccc(NS(=O)(=O)c3c(F)cccc3F)c2F)c(-c2ccnc(N)n2)s1,radiometric,1 µM,37
O=C(O)c1ccc2c(c1)nc(NCCc1ccccc1)c1ncncc12,radiometric,1 µM,29
O=C(Nc1cnn(-c2csc(C(=O)NC3COC3)c2)c1)Nc1ccccc1Cl,,5 µM,100
